In assay [1] the target is T1, Human immunodeficiency virus type 1 reverse transcriptase (Human immunodeficiency virus 1, UniProt Q72547, M184V). Kind of assay: Inhibition of DNA-dependent DNA polymerase activity of HIV 1 reverse transcriptase M184V mutant assessed as incorporation of 4-EdTMP by burst assay using DNA/DNA Primer/Template combination.
Assay [2] relates to Human immunodeficiency virus type 1 reverse transcriptase (Human immunodeficiency virus 1), Q72547 [M184V]. Kind of assay: Selectivity index, ratio of Kpol/Kd for RNA-dependent DNA polymerase activity of HIV 1 reverse transcriptase M184V mutant assessed as incorporation of dTMP to Kpol/Kd for RNA-dependent DNA polymerase activity of HIV 1 reverse transcriptase reverse transcriptase M184V mutant assessed as incorporation of Ed4TMP. A digest of the protocol: (§1)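 Selectivity factor: the single-turnover incorporation efficiency (kpol/Kd) for dTTP divided by that for the analogue triphosphate. Both used the same RT (wild type or M184V) and the same primer/template, DNA/DNA or DNA/RNA. Kd and kpol came from hyperbolic fits of first-phase rates against nucleotide concentration, with 250 nM RT over 50 nM labeled P/T at 25°C.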

Assay [3] addresses T2, Human immunodeficiency virus type 1 reverse transcriptase (Human immunodeficiency virus 1, UniProt Q72547). Kind of assay: Inhibition of RNA-dependent DNA polymerase activity of HIV 1 reverse transcriptase assessed as incorporation of 4-EdTMP by burst assay using RNA/DNA Primer/Template combination. The method in brief: (§2)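 Rapid chemical quench-flow at 25°C in 50 mM Tris-HCl pH 7.8, 50 mM NaCl. Wt or M184V HIV-1 RT (100 nM final) was preincubated with 5′-32P-labelled primer/template (300 nM final; DNA/DNA or DNA/RNA). It was mixed with buffer containing 20 mM MgSO4 (pre-mixing) and 2 mM nucleotide triphosphate (pre-mixing). Reactions were quenched at set times with 0.5 M EDTA and products resolved by urea-PAGE with phosphorimaging. Data were fitted to the burst equation.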

For assay [4], the system named is Human immunodeficiency virus type 1 reverse transcriptase (Human immunodeficiency virus 1), Q72547 [M184V]. As to the kind of experiment: Ratio of Kpol/Kd for DNA-dependent DNA polymerase activity of HIV 1 reverse transcriptase M184V mutant assessed as incorporation of 4-EdTMP by burst assay using DNA/DNA Primer/Template combination. A digest of the protocol:
(§3)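 Single-turnover rapid-quench at 25°C in Tris-HCl pH 7.8/NaCl/MgSO4 buffer, with enzyme in excess: 250 nM wild-type or M184V RT and 50 nM 5′-32P-labeled DNA/DNA or DNA/RNA primer/template. The incoming nucleotide concentration was varied. Products were resolved by urea-PAGE and phosphorimaged. First-phase rates were fitted to kobs = kpol[S]/(Kd+[S]), and efficiency was taken as kpol/Kd.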

For assay [5] the test system is unchanged. As to the kind of experiment: Activity of DNA-dependent DNA polymerase activity of HIV 1 reverse transcriptase M184V mutant assessed as incorporation of 4-EdTMP by burst assay using DNA/DNA Primer/Template combination. The method in brief:
(§4)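 Purified HIV-1 RT (wild type or M184V built by site-directed mutagenesis) was preincubated with a 5′-32P-labeled primer annealed to a DNA or RNA template. It was rapidly mixed in a quench-flow at 25°C in 50 mM Tris-HCl pH 7.8 with 50 mM NaCl and MgSO4. Final: 300 nM P/T, 100 nM enzyme, 1 mM nucleotide. Reactions were EDTA-quenched at set times, run on urea-PAGE and phosphorimaged, then fitted to the burst equation.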

Assay [6] addresses T2, Human immunodeficiency virus type 1 reverse transcriptase. Kind of assay: Inhibition of DNA-dependent DNA polymerase activity of HIV 1 reverse transcriptase assessed as incorporation of 4-EdTMP by burst assay using DNA/DNA Primer/Template combination. The method in brief:
as §2

Assay [7] deals with Human immunodeficiency virus type 1 reverse transcriptase (Human immunodeficiency virus 1), Q72547 [M184V]. Kind of assay: Ratio of Kpol/Kd for RNA-dependent DNA polymerase activity of HIV 1 reverse transcriptase M184V mutant assessed as incorporation of 4-EdTMP by burst assay using RNA/DNA Primer/Template combination. The method in brief: as §3
Assay [8] has the same test system. As to the kind of experiment: Selectivity index, ratio of Kpol/Kd for DNA-dependent DNA polymerase activity of HIV 1 reverse transcriptase M184V mutant assessed as incorporation of dTMP to Kpol/Kd for DNA-dependent DNA polymerase activity of HIV 1 reverse transcriptase reverse transcriptase M184V mutant assessed as incorporation of Ed4TMP. A digest of the protocol:
as §1

In assay [9] the target is Human immunodeficiency virus type 1 reverse transcriptase (Human immunodeficiency virus 1) (UniProt Q72547). As to the kind of experiment: Selectivity index, ratio of Kpol/Kd for RNA-dependent DNA polymerase activity of HIV 1 reverse transcriptase assessed as incorporation of dTMP to Kpol/Kd for RNA-dependent DNA polymerase activity of HIV 1 reverse transcriptase reverse transcriptase assessed as incorporation of Ed4TMP. A digest of the protocol:
as §1

The target is the same in assay [10]. As to the kind of experiment: Ratio of Kpol/Kd for RNA-dependent DNA polymerase activity of HIV 1 reverse transcriptase assessed as incorporation of 4-EdTMP by burst assay using RNA/DNA Primer/Template combination. A digest of the protocol: as §3
For assay [11], the target named is T1, Human immunodeficiency virus type 1 reverse transcriptase. Kind of assay: Inhibition of RNA-dependent DNA polymerase activity of HIV 1 reverse transcriptase M184V mutant assessed as incorporation of 4-EdTMP by single-turnover assay using RNA/DNA Primer/Template combination.
For assay [12], the target named is Human immunodeficiency virus type 1 reverse transcriptase (Human immunodeficiency virus 1) (UniProt Q72547). As to the kind of experiment: Activity of DNA-dependent DNA polymerase activity of HIV 1 reverse transcriptase assessed as incorporation of 4-EdTMP by burst assay using DNA/DNA Primer/Template combination. The method in brief:
as §4

For assay [13] the target is unchanged. As to the kind of experiment: Ratio of Kpol/Kd for DNA-dependent DNA polymerase activity of HIV 1 reverse transcriptase assessed as incorporation of 4-EdTMP by burst assay using DNA/DNA Primer/Template combination. The method in brief: as §3
Assay [14] shares this target. As to the kind of experiment: Selectivity index, ratio of Kpol/Kd for DNA-dependent DNA polymerase activity of HIV 1 reverse transcriptase assessed as incorporation of dTMP to Kpol/Kd for DNA-dependent DNA polymerase activity of HIV 1 reverse transcriptase reverse transcriptase assessed as incorporation of Ed4TMP. A digest of the protocol:
as §1

Assay [15] has the same target. Kind of assay: Activity of RNA-dependent DNA polymerase activity of HIV 1 reverse transcriptase assessed as incorporation of 4-EdTMP by burst assay using RNA/DNA Primer/Template combination. A digest of the protocol:
as §4

Assay [16] has as its system Human immunodeficiency virus type 1 reverse transcriptase (Human immunodeficiency virus 1), Q72547 [M184V]. Kind of assay: Activity of RNA-dependent DNA polymerase activity of HIV 1 reverse transcriptase M184V mutant assessed as incorporation of 4-EdTMP by burst assay using RNA/DNA Primer/Template combination. A digest of the protocol:
as §4

Assay [17] shares this test system. As to the kind of experiment: Activity of DNA-dependent DNA polymerase activity of HIV 1 reverse transcriptase M184V mutant assessed as incorporation of dTMP by burst assay using DNA/DNA Primer/Template combination. The method in brief:
as §4

Assay [18] has the same test system. Kind of assay: Ratio of Kpol/Kd for RNA-dependent DNA polymerase activity of HIV 1 reverse transcriptase M184V mutant assessed as incorporation of dTMP by burst assay using RNA/DNA Primer/Template combination. The method in brief: (§5)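 Single-turnover rapid-quench assay at 25°C, Tris-HCl pH 7.8 and NaCl. Enzyme (250 nM wild-type or M184V RT) was in excess over 5′-32P-labelled DNA/DNA or DNA/RNA P/T (50 nM), with the nucleotide triphosphate concentration varied. First-phase observed rates were fitted to kobs = kpol[S]/(Kd + [S]) to obtain Kd and kpol. Incorporation efficiency was taken as kpol/Kd.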

Assay [19] shares this test system. As to the kind of experiment: Ratio of Kpol/Kd for DNA-dependent DNA polymerase activity of HIV 1 reverse transcriptase M184V mutant assessed as incorporation of dTMP by burst assay using DNA/DNA Primer/Template combination. The method in brief: as §5
In assay [20] the target is Human immunodeficiency virus type 1 reverse transcriptase (Human immunodeficiency virus 1) (UniProt Q72547). As to the kind of experiment: Ratio of Kpol/Kd for RNA-dependent DNA polymerase activity of HIV 1 reverse transcriptase assessed as incorporation of dTMP by burst assay using RNA/DNA Primer/Template combination. A digest of the protocol: as §5
Assay [21] shares this target. Kind of assay: Activity of DNA-dependent DNA polymerase activity of HIV 1 reverse transcriptase assessed as incorporation of dTMP by burst assay using DNA/DNA Primer/Template combination. The method in brief: as §4
Assay [22] concerns the target T1, Human immunodeficiency virus type 1 reverse transcriptase. Kind of assay: Inhibition of DNA-dependent DNA polymerase activity of HIV 1 reverse transcriptase M184V mutant assessed as incorporation of dTMP by burst assay using DNA/DNA Primer/Template combination. The method in brief:
(§6)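 Pre-steady-state burst assay by rapid chemical quench at 25°C. Wild-type or M184V HIV-1 RT was preincubated with 5′-32P-labelled primer annealed to a DNA or RNA template. Final conditions were 100 nM enzyme, 300 nM P/T, and 1 mM nucleotide in 50 mM Tris-HCl pH 7.8 with 50 mM NaCl and MgSO4. Reactions were quenched with EDTA and products resolved by urea-PAGE with phosphorimaging. Data were fitted to the burst equation to give amplitude, kob and kss.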

The test system of assay [23] is Human immunodeficiency virus type 1 reverse transcriptase (Human immunodeficiency virus 1), Q72547 [M184V]. As to the kind of experiment: Activity of RNA-dependent DNA polymerase activity of HIV 1 reverse transcriptase M184V mutant assessed as incorporation of dTMP by burst assay using RNA/DNA Primer/Template combination. A digest of the protocol: as §6
For assay [24], the target named is Human immunodeficiency virus type 1 reverse transcriptase (Human immunodeficiency virus 1) (UniProt Q72547). As to the kind of experiment: Ratio of Kpol/Kd for DNA-dependent DNA polymerase activity of HIV 1 reverse transcriptase assessed as incorporation of dTMP by burst assay using DNA/DNA Primer/Template combination. The method in brief: as §5
For assay [25], the target named is T2, Human immunodeficiency virus type 1 reverse transcriptase. Kind of assay: Inhibition of RNA-dependent DNA polymerase activity of HIV 1 reverse transcriptase assessed as incorporation of dTMP by burst assay using RNA/DNA Primer/Template combination. The method in brief:
as §6

Assay [26] concerns the target T1, Human immunodeficiency virus type 1 reverse transcriptase. Kind of assay: Inhibition of RNA-dependent DNA polymerase activity of HIV 1 reverse transcriptase M184V mutant assessed as incorporation of dTMP by burst assay using RNA/DNA Primer/Template combination. A digest of the protocol:
as §6

Assay [27] has as its target T2, Human immunodeficiency virus type 1 reverse transcriptase. As to the kind of experiment: Inhibition of DNA-dependent DNA polymerase activity of HIV 1 reverse transcriptase assessed as incorporation of dTMP by burst assay using DNA/DNA Primer/Template combination. The method in brief: as §6
The target in assay [28] is Human immunodeficiency virus type 1 reverse transcriptase (Human immunodeficiency virus 1) (UniProt Q72547). As to the kind of experiment: Activity of RNA-dependent DNA polymerase activity of HIV 1 reverse transcriptase assessed as incorporation of dTMP by burst assay using RNA/DNA Primer/Template combination. A digest of the protocol: as §4
The target in assay [29] is T1, Human immunodeficiency virus type 1 reverse transcriptase. As to the kind of experiment: Inhibition of DNA-dependent DNA polymerase activity of HIV 1 reverse transcriptase M184V mutant assessed as incorporation of d4TMP by burst assay using DNA/DNA Primer/Template combination.
The target in assay [30] is T2, Human immunodeficiency virus type 1 reverse transcriptase. Kind of assay: Inhibition of RNA-dependent DNA polymerase activity of HIV 1 reverse transcriptase assessed as incorporation of d4TMP by burst assay using RNA/DNA Primer/Template combination.
For assay [31] the target is unchanged. As to the kind of experiment: Inhibition of DNA-dependent DNA polymerase activity of HIV 1 reverse transcriptase assessed as incorporation of d4TMP by burst assay using DNA/DNA Primer/Template combination.
For assay [32], the target named is T1, Human immunodeficiency virus type 1 reverse transcriptase. Kind of assay: Inhibition of RNA-dependent DNA polymerase activity of HIV 1 reverse transcriptase M184V mutant assessed as incorporation of d4TMP by burst assay using RNA/DNA Primer/Template combination.

The structures appear in SMILES notation.

As a reminder, the Kd is the equilibrium constant for the complex coming apart. `C#C[C@@]1(COP(=O)(O)OP(=O)(O)OP(=O)(O)O)C=C[C@H](n2cc(C)c(=O)[nH]c2=O)O1`: the Kd in assay [1] came out at 168 µM; in [3], 11.4 µM; in assay [6], 15.8 µM; in assay [11], 43.4 µM. The Ratio in [2] turned out to be 1.3; in [4], 0.11 µM⁻¹ s⁻¹; in assay [7], 0.22 µM⁻¹ s⁻¹; in [8] it was 2.8; in assay [9], 0.97; in assay [10], 1 µM⁻¹ s⁻¹. Also, the Ratio in [13] was determined as 0.77 µM⁻¹ s⁻¹; in assay [14], 1.9. In addition, the Activity in [5] was found to be 18.9 s⁻¹; in assay [12] it was 12.1 s⁻¹; in assay [15], 11.7 s⁻¹; in assay [16], 9.7 s⁻¹.

As to `Cc1cn([C@H]2C[C@H](O)[C@@H](COP(=O)(O)OP(=O)(O)OP(=O)(O)O)O2)c(=O)[nH]c1=O` [DEOXYTHYMIDINE_TRIPHOSPHATE], the Activity in assay [17] came to 22.4 s⁻¹; in [21], 22.6 s⁻¹; in assay [23], 41.7 s⁻¹; in [28] it was 65 s⁻¹. Further, the Ratio in [18] is 0.29 µM⁻¹ s⁻¹; in [19], 0.31 µM⁻¹ s⁻¹; in assay [20], 0.97 µM⁻¹ s⁻¹; in assay [24], 1.47 µM⁻¹ s⁻¹. Moreover, the Kd is 73.2 µM in assay [22], 67.1 µM in assay [25], 144 µM in [26] and 15.4 µM in [27].

As for `Cc1cn([C@H]2C=C[C@@H](COP(=O)(O)OP(=O)(O)OP(=O)(O)O)O2)c(=O)[nH]c1=O` [STAVUDINE TRIPHOSPHATE], the equilibrium dissociation constant (Kd) in [29] was 605 µM; in [30], 40.8 µM; in [31], 48 µM; in [32] it was 232 µM.

The record behind these values is ChEMBL document CHEMBL1275425, “Mechanism of inhibition of human immunodeficiency virus type 1 reverse transcriptase by a stavudine analogue, 4'-ethynyl stavudine triphosphate” (Antimicrob Agents Chemother, 2008).
